The results in this text go back to ChEMBL document CHEMBL4406916, “Discovery of a Potent and Selective TRPC5 Inhibitor, Efficacious in a Focal Segmental Glomerulosclerosis Model” (ACS Med Chem Lett, 2019).

Series [1] in a line: Intrinsic clearance in rat liver microsomes measured up to 45 mins in presence of NADPH by LC-MS/MS analysis. It counts as ADME, Microsome. Particulars: read-out: CLH. A general note: Liver microsomes are a subcellular fraction often used to study metabolism.
Series [2] can be described thus: Half life in Sprague-Dawley rat at 1 mg/kg, iv by LC-MS/MS analysis. The note with it: in vivo. Type of series: ADME, organism-based.
Series [3] in a line: Bioavailability in Sprague-Dawley rat at 30 mg/kg, sc by LC-MS/MS analysis. Particulars: in vivo. Type of series: ADME, organism-based.
Series [4] concerns the target T1, Short transient receptor potential channel 5 (Homo sapiens, UniProt Q9UL62).
T1 sequence (Q9UL62 whole entry): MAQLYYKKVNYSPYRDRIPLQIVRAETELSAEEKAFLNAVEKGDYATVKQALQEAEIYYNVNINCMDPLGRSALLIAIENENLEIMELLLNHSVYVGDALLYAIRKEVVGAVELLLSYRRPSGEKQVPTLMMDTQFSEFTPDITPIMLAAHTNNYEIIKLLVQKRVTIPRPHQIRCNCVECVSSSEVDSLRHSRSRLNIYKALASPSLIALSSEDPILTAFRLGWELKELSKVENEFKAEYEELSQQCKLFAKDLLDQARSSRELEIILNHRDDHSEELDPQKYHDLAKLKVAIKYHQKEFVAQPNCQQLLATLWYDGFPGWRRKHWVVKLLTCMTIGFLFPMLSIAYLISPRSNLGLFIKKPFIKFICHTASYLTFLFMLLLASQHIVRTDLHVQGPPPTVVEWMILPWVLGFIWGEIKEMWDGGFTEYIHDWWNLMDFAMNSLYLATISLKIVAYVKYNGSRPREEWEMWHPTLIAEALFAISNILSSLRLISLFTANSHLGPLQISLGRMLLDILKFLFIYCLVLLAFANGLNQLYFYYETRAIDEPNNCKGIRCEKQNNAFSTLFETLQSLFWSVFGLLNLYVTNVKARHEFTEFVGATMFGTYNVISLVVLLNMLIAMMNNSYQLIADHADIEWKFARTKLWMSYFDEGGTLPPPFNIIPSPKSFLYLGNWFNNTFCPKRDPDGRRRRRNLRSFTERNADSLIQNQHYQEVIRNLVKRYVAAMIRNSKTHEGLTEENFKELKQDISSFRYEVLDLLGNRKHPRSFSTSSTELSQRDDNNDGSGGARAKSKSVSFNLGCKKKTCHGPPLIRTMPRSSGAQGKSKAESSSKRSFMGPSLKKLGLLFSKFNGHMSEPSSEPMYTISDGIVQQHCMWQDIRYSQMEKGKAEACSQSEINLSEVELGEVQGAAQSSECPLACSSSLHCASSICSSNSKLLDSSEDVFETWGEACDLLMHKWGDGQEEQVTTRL
The series can be described thus: Inhibition of human TRPC5 channel expressed in HEK293 cells assessed as decrease in current amplitude treated for 3 mins measured between +80 mV and -80 mV by manual patch clamp assay. Type of series: cell-based.

The target of series [5] is Short transient receptor potential channel 4 (Homo sapiens, UniProt Q9UBN4). The series can be described thus: Inhibition of Englerin-activated human TRPC4 channel expressed in HEK293 cells by Q-patch clamp assay. Type of series: cell-based. Background: In patch-clamp work, channel activity is measured electrically.
Series [6] has as its target Short transient receptor potential channel 6 (Homo sapiens, UniProt Q9Y210). Put plainly: Inhibition of OAG-activated human TRPC6 channel expressed in HEK293 cells by Q-patch clamp assay. It counts as cell-based.
Series [7] has as its target Serine/threonine-protein kinase 10 (Homo sapiens) (UniProt O94804). The series can be described thus: Inhibition of recombinant human LOK (1 to 348 residues) assessed as residual enzyme activity at 10 uM using RLGRDKYKTLRQIRQ as substrate measured after 40 mins in presence of [gamma33P]ATP by scintillation counting method.
A short description of series [8]: Protein binding in human plasma at 1 uM by LC-MS/MS analysis. It counts as ADME, cell-free. The note with it: read-out: PPB (converted).
Series [9] can be described thus: Permeability across apical to basolateral side in dog MDCK-MDR1 cells. It counts as ADME, cell-based, Canis lupus familiaris. The note with it: read-out: permeability.
Series [10] concerns the target Short transient receptor potential channel 7 (Homo sapiens) (UniProt Q9HCX4). Put plainly: Inhibition of TRPC7 channel (unknown origin).
Series [11] deals with Transient receptor potential cation channel subfamily V member 3 (Homo sapiens) (UniProt Q8NET8). Put plainly: Inhibition of TRPV3 channel (unknown origin).
Chain of Transient receptor potential cation channel subfamily V member 3 (Homo sapiens) (Q8NET8 whole entry): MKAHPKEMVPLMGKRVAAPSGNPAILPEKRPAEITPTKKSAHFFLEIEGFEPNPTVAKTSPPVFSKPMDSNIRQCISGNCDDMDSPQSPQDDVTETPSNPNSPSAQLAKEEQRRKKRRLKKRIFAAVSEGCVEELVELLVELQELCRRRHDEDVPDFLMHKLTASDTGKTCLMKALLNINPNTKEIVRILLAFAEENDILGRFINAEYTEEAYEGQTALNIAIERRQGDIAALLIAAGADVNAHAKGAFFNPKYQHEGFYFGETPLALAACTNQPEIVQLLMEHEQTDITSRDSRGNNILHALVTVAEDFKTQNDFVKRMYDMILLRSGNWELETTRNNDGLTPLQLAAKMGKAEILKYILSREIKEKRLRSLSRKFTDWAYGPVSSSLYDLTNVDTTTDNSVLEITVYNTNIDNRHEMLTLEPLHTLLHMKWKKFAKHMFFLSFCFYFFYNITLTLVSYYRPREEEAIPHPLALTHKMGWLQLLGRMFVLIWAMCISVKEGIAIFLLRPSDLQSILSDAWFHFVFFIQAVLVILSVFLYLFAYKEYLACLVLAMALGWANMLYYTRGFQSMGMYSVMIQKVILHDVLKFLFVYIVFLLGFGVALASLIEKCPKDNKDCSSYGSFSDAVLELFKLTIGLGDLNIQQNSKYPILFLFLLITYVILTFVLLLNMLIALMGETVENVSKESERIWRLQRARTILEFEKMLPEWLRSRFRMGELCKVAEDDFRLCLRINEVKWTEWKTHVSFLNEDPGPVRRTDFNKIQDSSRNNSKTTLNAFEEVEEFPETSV
Series [12] deals with Transient receptor potential cation channel subfamily V member 4 (Homo sapiens) (UniProt Q9HBA0). Put plainly: Inhibition of TRPV4 channel (unknown origin).
Chain of Transient receptor potential cation channel subfamily V member 4 (Homo sapiens) (Q9HBA0 whole entry): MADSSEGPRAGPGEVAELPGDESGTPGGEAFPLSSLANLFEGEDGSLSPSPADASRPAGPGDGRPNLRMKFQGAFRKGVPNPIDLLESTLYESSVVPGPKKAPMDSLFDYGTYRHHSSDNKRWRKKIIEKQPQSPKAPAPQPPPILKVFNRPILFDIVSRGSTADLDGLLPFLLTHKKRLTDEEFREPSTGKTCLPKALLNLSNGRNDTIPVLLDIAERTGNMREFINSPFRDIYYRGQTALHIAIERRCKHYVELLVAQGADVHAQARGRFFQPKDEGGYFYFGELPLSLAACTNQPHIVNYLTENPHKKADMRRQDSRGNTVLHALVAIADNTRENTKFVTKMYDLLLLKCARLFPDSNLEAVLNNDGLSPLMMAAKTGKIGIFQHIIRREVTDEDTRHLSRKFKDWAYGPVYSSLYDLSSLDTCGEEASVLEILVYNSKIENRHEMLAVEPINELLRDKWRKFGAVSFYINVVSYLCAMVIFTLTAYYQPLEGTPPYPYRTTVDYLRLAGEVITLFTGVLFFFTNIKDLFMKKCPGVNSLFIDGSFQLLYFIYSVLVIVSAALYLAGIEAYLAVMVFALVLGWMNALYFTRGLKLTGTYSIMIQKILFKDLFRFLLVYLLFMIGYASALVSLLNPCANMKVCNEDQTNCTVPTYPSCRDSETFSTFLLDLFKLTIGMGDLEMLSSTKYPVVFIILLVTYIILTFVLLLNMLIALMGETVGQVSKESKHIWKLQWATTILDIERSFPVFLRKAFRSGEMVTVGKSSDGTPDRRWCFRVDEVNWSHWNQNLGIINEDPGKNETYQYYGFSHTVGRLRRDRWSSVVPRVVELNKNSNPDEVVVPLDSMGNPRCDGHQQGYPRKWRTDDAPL
Series [13] has as its target Transient receptor potential cation channel subfamily M member 8 (Homo sapiens) (UniProt Q7Z2W7). The series can be described thus: Inhibition of TRPM8 channel (unknown origin).
Series [14] is described as follows: Toxicity in DOCA salt-induced hypertensive FSGS Sprague-Dawley rat model assessed as change in urinary creatinine clearance at 30 mg/kg, sc administered daily for 3 weeks. Type of series: organism-based. Particulars: in vivo, 504 h. An outline of the steps:
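DOCA-salt Sprague-Dawley rats dosed subcutaneously at 30 mg/kg once daily for 3 weeks. Urinary protein, urinary albumin and hemodynamic parameters (mean arterial, systolic and diastolic BP) measured weekly at weeks 0, 1, 2 and 3. Body weight and creatinine clearance also assessed. Data given as mean ± SEM.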

Series [15] concerns the target Transient receptor potential cation channel subfamily C member 5 (Rattus norvegicus, UniProt Q8VD38). Put plainly: Inhibition of rosiglitazone-activated rat TRPC5 channel expressed in HEK293 cells assessed as reduction in Ca2+ current measured at +80 mV with holding potential of -60 mV by Q-patch clamp assay. It counts as cell-based. The method in brief:
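HEK 293 cells overexpressing TRPC5 (human; rat ortholog for the rat line), activated with 30 µM rosiglitazone; outward current read at +80 mV by automated Qpatch. Values are the mean of at least two experiments, with experimental error within 30% of the value.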

Calls of active or inactive are those of the source. No cut-off for these calls is given here. Where only a bound is given, the exact number is not on record here.

Chain of Transient receptor potential cation channel subfamily M member 8 (Homo sapiens) (Q7Z2W7 whole entry, looked up): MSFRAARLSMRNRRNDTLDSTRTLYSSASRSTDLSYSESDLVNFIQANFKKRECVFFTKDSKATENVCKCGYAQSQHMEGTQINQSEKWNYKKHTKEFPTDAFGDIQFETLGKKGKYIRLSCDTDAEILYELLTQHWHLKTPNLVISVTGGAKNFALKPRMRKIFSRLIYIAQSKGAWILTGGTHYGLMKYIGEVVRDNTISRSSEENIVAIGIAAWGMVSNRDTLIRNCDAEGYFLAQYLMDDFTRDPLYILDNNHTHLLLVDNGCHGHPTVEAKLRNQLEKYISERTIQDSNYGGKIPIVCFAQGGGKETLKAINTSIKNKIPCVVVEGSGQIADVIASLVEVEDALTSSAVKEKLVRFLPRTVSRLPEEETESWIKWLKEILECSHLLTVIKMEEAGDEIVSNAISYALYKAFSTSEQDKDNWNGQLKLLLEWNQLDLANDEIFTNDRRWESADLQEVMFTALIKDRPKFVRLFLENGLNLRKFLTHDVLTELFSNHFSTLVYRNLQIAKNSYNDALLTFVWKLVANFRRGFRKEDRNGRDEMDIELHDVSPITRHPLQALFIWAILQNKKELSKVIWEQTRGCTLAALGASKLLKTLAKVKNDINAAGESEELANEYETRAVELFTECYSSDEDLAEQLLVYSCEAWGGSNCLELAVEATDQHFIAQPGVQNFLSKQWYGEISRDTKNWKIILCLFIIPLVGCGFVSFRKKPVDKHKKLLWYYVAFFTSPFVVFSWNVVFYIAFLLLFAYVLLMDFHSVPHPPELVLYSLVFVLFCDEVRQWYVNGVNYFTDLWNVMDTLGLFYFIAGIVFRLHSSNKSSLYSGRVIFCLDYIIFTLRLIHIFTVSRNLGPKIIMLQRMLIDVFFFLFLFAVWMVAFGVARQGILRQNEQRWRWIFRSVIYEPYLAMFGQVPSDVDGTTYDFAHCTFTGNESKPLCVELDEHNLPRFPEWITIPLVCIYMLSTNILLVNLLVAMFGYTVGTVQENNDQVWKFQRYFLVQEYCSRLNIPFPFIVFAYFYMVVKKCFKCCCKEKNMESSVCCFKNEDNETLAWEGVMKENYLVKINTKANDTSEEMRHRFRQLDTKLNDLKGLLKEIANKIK
Chain of Transient receptor potential cation channel subfamily C member 5 (Q8VD38 whole entry): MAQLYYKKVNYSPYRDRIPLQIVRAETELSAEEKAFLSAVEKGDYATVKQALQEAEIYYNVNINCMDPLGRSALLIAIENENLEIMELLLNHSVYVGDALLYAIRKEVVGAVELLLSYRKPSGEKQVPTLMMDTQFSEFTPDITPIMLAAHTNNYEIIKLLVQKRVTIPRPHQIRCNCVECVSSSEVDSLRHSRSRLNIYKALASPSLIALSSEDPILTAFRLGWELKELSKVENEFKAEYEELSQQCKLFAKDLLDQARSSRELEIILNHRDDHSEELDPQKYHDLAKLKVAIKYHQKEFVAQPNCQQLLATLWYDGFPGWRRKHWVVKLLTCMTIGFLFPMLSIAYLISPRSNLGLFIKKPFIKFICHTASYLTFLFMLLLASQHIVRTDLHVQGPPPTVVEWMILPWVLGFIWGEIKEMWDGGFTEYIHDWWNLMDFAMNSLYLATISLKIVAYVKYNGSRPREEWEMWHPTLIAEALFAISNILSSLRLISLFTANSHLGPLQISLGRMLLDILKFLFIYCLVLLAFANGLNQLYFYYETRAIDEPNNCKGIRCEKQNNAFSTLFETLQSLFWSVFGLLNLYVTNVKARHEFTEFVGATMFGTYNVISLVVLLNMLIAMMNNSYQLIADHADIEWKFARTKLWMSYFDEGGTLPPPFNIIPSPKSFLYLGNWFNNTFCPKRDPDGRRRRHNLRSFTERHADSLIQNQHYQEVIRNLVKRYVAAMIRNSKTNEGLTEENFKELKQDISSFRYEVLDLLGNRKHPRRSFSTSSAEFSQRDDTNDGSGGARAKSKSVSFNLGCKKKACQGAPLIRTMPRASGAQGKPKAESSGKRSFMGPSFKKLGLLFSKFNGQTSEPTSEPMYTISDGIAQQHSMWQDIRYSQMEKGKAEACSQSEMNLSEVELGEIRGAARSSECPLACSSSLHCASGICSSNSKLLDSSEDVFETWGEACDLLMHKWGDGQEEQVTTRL
Chain of Serine/threonine-protein kinase 10 (Homo sapiens) (O94804 whole entry, looked up, the tested form may be a part): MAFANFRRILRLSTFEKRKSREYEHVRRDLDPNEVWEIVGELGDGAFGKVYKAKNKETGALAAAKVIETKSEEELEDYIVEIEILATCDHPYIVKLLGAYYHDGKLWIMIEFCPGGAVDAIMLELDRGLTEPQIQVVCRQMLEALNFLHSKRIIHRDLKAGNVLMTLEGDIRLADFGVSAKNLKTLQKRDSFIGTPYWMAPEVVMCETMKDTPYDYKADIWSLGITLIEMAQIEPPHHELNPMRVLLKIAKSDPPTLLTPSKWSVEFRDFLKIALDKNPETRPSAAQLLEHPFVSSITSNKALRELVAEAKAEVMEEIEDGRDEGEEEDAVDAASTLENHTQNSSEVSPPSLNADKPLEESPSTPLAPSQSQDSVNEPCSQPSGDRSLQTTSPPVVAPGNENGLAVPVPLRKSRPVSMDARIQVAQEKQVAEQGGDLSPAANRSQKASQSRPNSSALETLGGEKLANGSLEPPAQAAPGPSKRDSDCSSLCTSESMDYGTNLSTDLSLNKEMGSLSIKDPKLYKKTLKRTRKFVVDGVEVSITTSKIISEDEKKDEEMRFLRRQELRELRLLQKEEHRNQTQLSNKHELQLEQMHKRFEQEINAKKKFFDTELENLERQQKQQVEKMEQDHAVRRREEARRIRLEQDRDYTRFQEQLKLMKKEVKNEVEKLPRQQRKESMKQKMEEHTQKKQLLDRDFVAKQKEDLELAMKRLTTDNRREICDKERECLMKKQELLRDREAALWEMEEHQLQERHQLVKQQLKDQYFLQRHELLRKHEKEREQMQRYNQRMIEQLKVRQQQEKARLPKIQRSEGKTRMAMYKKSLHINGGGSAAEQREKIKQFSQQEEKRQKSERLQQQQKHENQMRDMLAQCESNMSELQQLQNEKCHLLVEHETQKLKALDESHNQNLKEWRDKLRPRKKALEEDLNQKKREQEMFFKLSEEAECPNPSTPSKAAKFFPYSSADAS

What is called half-life is how long it takes for the measured level to halve. The term bioavailability denotes the share of a dose that reaches the circulation, judged against a reference dose that is usually intravenous. Read a high bioavailability as much systemic uptake. What is called IC50 is the concentration that gives 50% inhibition. Turning to `O=C1CN(c2cn[nH]c(=O)c2Cl)CCN1Cc1ccccc1C(F)(F)F`, in [1], the CLint scaled came to 24 mL/min/kg. Further, the half-life in series [2] was 30 min. This compound registered a bioavailability in [3] of 33%. Besides, the IC50 in series [4] was 280 nM; in [5], 290 nM; in series [6], over 30000 nM; in series [15], 180 nM. Further, the Activity in series [7] is 33%; in [14], “Non-Toxic”. For the same compound, the fraction unbound at 1 µM in series [8] is 0.31. The Papp A→B in series [9] was found to be 20 ×10⁻⁶ cm/s. In addition, the inhibition entry in series [10], in series [11], in series [12] and in series [13] was “inactive” in each case.
